The target of assay [1] is T1, Cannabinoid receptor 1 (Homo sapiens, UniProt P21554). The assay is described as follows: biochemical. In kind it is cell-based, CHO.
Assay [2] concerns the target T2, Cannabinoid receptor 2 (Homo sapiens, UniProt P34972). The experiment in a line: Displacement of [3H]CP55,940 from human CB2 receptor expressed in CHO cells after 2 hrs by liquid scintillation counter. The assay is classed as cell-based.
Assay [3] concerns the target T1, Cannabinoid receptor 1. The settings on record: CHO, at 1 µM.
Assay [4] concerns the target T2, Cannabinoid receptor 2. The experiment in a line: Agonist activity at human CB2 receptor expressed in CHO cells assessed as inhibition of forskolin-stimulated cAMP accumulation using [3H]-cAMP at 1 uM after 5 mins by liquid scintillation counter relative to CP55940. The assay is classed as functional, cell-based. In general terms: cAMP levels reflect the balance of adenylyl cyclase and phosphodiesterase activity.

Assay [5] concerns the target T2, Cannabinoid receptor 2. The experiment in a line: Displacement of [3H]CP55,940 from human CB2 receptor expressed in CHO cells at 10 uM after 2 hrs by liquid scintillation counter. The assay is classed as cell-based. The method, boiled down:
(§1)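 The screen used CHO cell membranes expressing the human receptor (50 μg protein), [3H]CP55,940 at 0.1 nM final and compound at 10 μM in 50 mM Tris, 3 mM MgCl2, 0.1% BSA, pH 7.4, with 2.5% DMSO final. Incubation was 2 h at room temperature. Nonspecific binding was taken with 10 μM unlabeled CP55,940. Filtration through PEI-soaked GF/C filters was followed by scintillation counting, and the value is % inhibition of binding.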
On the technique in general: Displacement assays read how much labelled ligand stays bound in the presence of the test substance.

A further assay relates to CHO. The experiment in a line: Selectivity ratio of Ki for human CB1 receptor to Ki for human CB2 receptor expressed in CHO cells. In kind it is cell-based.
Assay [6] addresses T2, Cannabinoid receptor 2. The assay is described as follows: Agonist activity at human CB2 receptor expressed in CHO cells assessed as inhibition of forskolin-stimulated cAMP accumulation using [3H]-cAMP after 5 mins by liquid scintillation counter. In kind it is functional, cell-based. The method, boiled down:
(§2)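 Intact CHO cells stably expressing the receptor (retrovirally transfected, kept in 0.2 mg/mL G418) were seeded 24 h ahead and preincubated 2 h at 37 °C in HBSS. Cells were lysed hot and cAMP was read by competition with [3H]cAMP for bovine adrenal binding protein, filtered and counted. EC50 came from full concentration-response curves, three independent experiments in duplicate.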

The target of assay [7] is T1, Cannabinoid receptor 1. The experiment in a line: Displacement of [3H]CP55,940 from human CB1 receptor expressed in CHO cells at 10 uM after 2 hrs by liquid scintillation counter. The assay is classed as cell-based. The method, boiled down: as §1
Assay [8] addresses T1, Cannabinoid receptor 1. The experiment in a line: Agonist activity at human CB1 receptor expressed in CHO cells assessed as inhibition of forskolin-stimulated cAMP accumulation using [3H]-cAMP after 5 mins by liquid scintillation counter. The assay is classed as functional, cell-based. The method, boiled down:
as §2

As usually defined, the Ki is a measure of affinity in units of concentration, obtained from inhibition or displacement. Usually inhibition stands for the relative decrease from the control value, in per cent. By EC50 is commonly meant the concentration needed to bring the measured effect to its halfway point.

T2 sequence (P34972 whole entry): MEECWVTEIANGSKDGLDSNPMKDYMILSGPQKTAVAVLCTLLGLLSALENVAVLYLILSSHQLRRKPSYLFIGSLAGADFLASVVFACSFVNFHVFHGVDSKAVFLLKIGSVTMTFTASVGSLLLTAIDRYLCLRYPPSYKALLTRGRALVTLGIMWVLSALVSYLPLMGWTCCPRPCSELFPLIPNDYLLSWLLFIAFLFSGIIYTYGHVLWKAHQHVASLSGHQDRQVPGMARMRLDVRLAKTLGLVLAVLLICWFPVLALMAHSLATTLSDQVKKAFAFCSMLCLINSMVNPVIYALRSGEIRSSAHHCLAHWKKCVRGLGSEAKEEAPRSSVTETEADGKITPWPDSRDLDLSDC
T1 sequence (P21554 whole entry): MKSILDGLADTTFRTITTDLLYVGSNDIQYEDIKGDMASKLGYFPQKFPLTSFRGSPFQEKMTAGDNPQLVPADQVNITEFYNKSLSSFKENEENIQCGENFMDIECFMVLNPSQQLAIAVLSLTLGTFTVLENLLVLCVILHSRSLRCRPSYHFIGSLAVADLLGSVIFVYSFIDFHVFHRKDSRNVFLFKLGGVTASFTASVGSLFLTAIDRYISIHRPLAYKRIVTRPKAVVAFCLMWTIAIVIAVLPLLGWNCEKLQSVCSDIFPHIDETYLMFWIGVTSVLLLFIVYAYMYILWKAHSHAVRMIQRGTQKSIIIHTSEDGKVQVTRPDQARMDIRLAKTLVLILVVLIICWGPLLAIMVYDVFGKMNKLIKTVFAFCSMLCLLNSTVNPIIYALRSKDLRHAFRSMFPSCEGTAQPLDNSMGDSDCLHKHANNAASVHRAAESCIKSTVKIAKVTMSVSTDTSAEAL

Consider `CCCCCc1cc(O)c2cc(Cc3ccccc3O)c(=O)oc2c1`, for which the Ki amounted to 9820 nM at Cannabinoid receptor 1 [1] and 4800 nM on Cannabinoid receptor 2 [2]. Also, the inhibition on Cannabinoid receptor 1 [3] worked out at 109%; on Cannabinoid receptor 2 [4] it was 0%.

In the case of `CCCCCc1cc(O)c2cc(Cc3cccc(O)c3)c(=O)oc2c1`, the Ki at Cannabinoid receptor 1 [1] worked out at 16200 nM; on Cannabinoid receptor 2 [2] it was 5150 nM. Moreover, the inhibition at Cannabinoid receptor 1 [3] and at Cannabinoid receptor 2 [4] was 0% each time.

In the case of `CCCCCCC(C)(C)c1cc(O)c2cc(Cc3ccccc3)c(=O)oc2c1`, the Ki at Cannabinoid receptor 1 [1] amounted to 2630 nM; on Cannabinoid receptor 2 [2], 465 nM. Moreover, the inhibition against Cannabinoid receptor 1 [3] was 84%; on Cannabinoid receptor 2 [4] it was 32%.

With `COc1cccc(Cc2cc3c(OC)cccc3oc2=O)c1`, the inhibition at Cannabinoid receptor 2 [5] amounted to 27%; at Cannabinoid receptor 1 [3] it was 0%. Also, the Ki at Cannabinoid receptor 1 [1] was 21100 nM; at Cannabinoid receptor 2 [2], more than 10000 nM.

For the compound `CCCCCc1cc(O)c2cc(Cc3cccc(C)c3)c(=O)oc2c1`, the results for the Ki on Cannabinoid receptor 1 [1] and at Cannabinoid receptor 2 [2] were 2170 nM and 1760 nM, respectively. The inhibition at Cannabinoid receptor 1 [3] worked out at 42%; on Cannabinoid receptor 2 [4], 10%.

Regarding `CCCCC1(c2cc(O)c3cc(Cc4ccccc4O)c(=O)oc3c2)CCCCC1`, the Ki on Cannabinoid receptor 1 [1] stood at 4890 nM; on Cannabinoid receptor 2 [2] it was 49 nM. For the same compound, the Ratio Ki with CHO was 100. Also, the inhibition came out at 0% at Cannabinoid receptor 1 [3] and 76% on Cannabinoid receptor 2 [4]. Also, the EC50 on Cannabinoid receptor 2 [6] was determined as 179 nM.

Regarding `CCCCCc1cc(OC)c2cc(Cc3ccccc3Cl)c(=O)oc2c1`, the Ki came out at 33 nM at Cannabinoid receptor 1 [1] and 185 nM at Cannabinoid receptor 2 [2]. Moreover, the inhibition on Cannabinoid receptor 1 [3] turned out to be 6%; on Cannabinoid receptor 2 [4], 47%.

As for `COc1cccc(Cc2cc3c(OC)cc(CO[Si](c4ccccc4)(c4ccccc4)C(C)(C)C)cc3oc2=O)c1`, the inhibition amounted to 4% at Cannabinoid receptor 2 [5] and 12% at Cannabinoid receptor 1 [7]. Besides, the Ki on Cannabinoid receptor 1 [1] and at Cannabinoid receptor 2 [2] was more than 10000 nM in each case.

For `CCCCCCC(C)(C)c1cc(O)c2cc(Cc3ccccc3O)c(=O)oc2c1`, the Ki worked out at 244 nM at Cannabinoid receptor 1 [1] and 210 nM at Cannabinoid receptor 2 [2]. The figures for the inhibition against Cannabinoid receptor 1 [3] and on Cannabinoid receptor 2 [4] were 0% and 76%, respectively. In addition, the EC50 on Cannabinoid receptor 2 [6] amounted to 54 nM.

Consider `CCCCCCC(C)(C)c1cc(OC)c2cc(Cc3ccccc3OC)c(=O)oc2c1`, for which the Ki at Cannabinoid receptor 1 [1] was 1020 nM; on Cannabinoid receptor 2 [2] it was 3010 nM. The inhibition on Cannabinoid receptor 1 [3] was determined as 0%; at Cannabinoid receptor 2 [4], 30%.

For `CCCCCc1cc(OC)c2cc(Cc3cccc(C)c3)c(=O)oc2c1`, the Ki at Cannabinoid receptor 1 [1] came to 713 nM; at Cannabinoid receptor 2 [2] it was 392 nM. The inhibition at Cannabinoid receptor 1 [3] worked out at 0%; on Cannabinoid receptor 2 [4], 50%.

Regarding `CCCCC1(c2cc(OC)c3cc(Cc4ccccc4OC)c(=O)oc3c2)CCCC1`, the Ki came to 598 nM on Cannabinoid receptor 1 [1] and 1140 nM on Cannabinoid receptor 2 [2]. Moreover, the inhibition came to 110% at Cannabinoid receptor 1 [3] and 3% on Cannabinoid receptor 2 [4].

Consider `CCCCCc1cc(O)c2cc(Cc3ccccc3Cl)c(=O)oc2c1`, for which the results for the Ki at Cannabinoid receptor 1 [1] and at Cannabinoid receptor 2 [2] were 19100 nM and 1940 nM, respectively. The inhibition on Cannabinoid receptor 1 [3] came out at 60%; on Cannabinoid receptor 2 [4] it was 2%.

For the compound `CCCCCc1cc(OC)c2cc(Cc3cccc(Cl)c3)c(=O)oc2c1`, the Ki on Cannabinoid receptor 1 [1] stood at 637 nM; on Cannabinoid receptor 2 [2] it was 350 nM. For the same compound, the inhibition at Cannabinoid receptor 1 [3] came to 0%; at Cannabinoid receptor 2 [4], 40%.

Consider `CCCCCc1cc(OC)c2cc(Cc3ccccc3)c(=O)oc2c1`, for which the Ki at Cannabinoid receptor 1 [1] amounted to 1920 nM; on Cannabinoid receptor 2 [2] it was 267 nM. The Ratio Ki in the assay on CHO was 7. For the same compound, the inhibition against Cannabinoid receptor 1 [3] stood at 58%; on Cannabinoid receptor 2 [4] it was 47%.

On to `Cc1ccc(Cc2cc3c(O)cc(C)cc3oc2=O)cc1`, for which the inhibition on Cannabinoid receptor 2 [5] came to 23%; on Cannabinoid receptor 1 [7], 30%. The Ki on Cannabinoid receptor 1 [1] and on Cannabinoid receptor 2 [2] was more than 10000 nM each time.

For `CCCCCc1cc(O)c2cc(Cc3cccc(Cl)c3)c(=O)oc2c1`, the Ki was determined as 6390 nM on Cannabinoid receptor 1 [1] and 2200 nM at Cannabinoid receptor 2 [2]. Moreover, the inhibition was 70% against Cannabinoid receptor 1 [3] and 0% at Cannabinoid receptor 2 [4].

On to `COc1cccc(Cc2cc3c(OC)cc(CO)cc3oc2=O)c1`, for which the inhibition stood at 16% on Cannabinoid receptor 2 [5] and 8% on Cannabinoid receptor 1 [7]. Besides, the inhibition constant (Ki) on Cannabinoid receptor 1 [1] and at Cannabinoid receptor 2 [2] was more than 10000 nM in each case.

As for `CCCCCc1cc(O)c2cc(Cc3ccccc3)c(=O)oc2c1`, the Ki was 1270 nM at Cannabinoid receptor 1 [1] and 1680 nM at Cannabinoid receptor 2 [2]. The inhibition against Cannabinoid receptor 1 [3] and on Cannabinoid receptor 2 [4] was 0% in each case.

For `COc1cccc(Cc2cc3c(OC)cc(Br)cc3oc2=O)c1`, the inhibition on Cannabinoid receptor 1 [7] turned out to be 38%; at Cannabinoid receptor 1 [3], 0%; on Cannabinoid receptor 2 [4], 0%. Besides, the inhibition constant (Ki) on Cannabinoid receptor 1 [1] was more than 10000 nM; on Cannabinoid receptor 2 [2], 2450 nM.

Regarding `CCCCCc1cc(OC)c2cc(Cc3ccccc3C)c(=O)oc2c1`, the Ki at Cannabinoid receptor 1 [1] was determined as 22 nM; on Cannabinoid receptor 2 [2], 405 nM. The inhibition was 0% at Cannabinoid receptor 1 [3] and 58% at Cannabinoid receptor 2 [4]. Moreover, the concentration for a half-maximal effect (EC50) on Cannabinoid receptor 2 [6] was 213 nM.

For `Cc1ccc(C(C)C)c2cc(Cc3ccccc3O)c(=O)oc12`, the inhibition at Cannabinoid receptor 2 [5] came to 24%; on Cannabinoid receptor 1 [7], 31%. In addition, the Ki on Cannabinoid receptor 1 [1] and on Cannabinoid receptor 2 [2] was more than 10000 nM in each case.

As for `CCCCCCCC(C)(C)c1cc(O)c2cc(Cc3ccccc3O)c(=O)oc2c1`, the Ki on Cannabinoid receptor 1 [1] came out at 1170 nM; at Cannabinoid receptor 2 [2] it was 292 nM. For the same compound, the inhibition turned out to be 0% against Cannabinoid receptor 1 [3] and 52% at Cannabinoid receptor 2 [4].

Consider `CCCCC1(c2cc(OC)c3cc(Cc4ccccc4OC)c(=O)oc3c2)CCCCC1`, for which the inhibition on Cannabinoid receptor 2 [5] amounted to 45%; on Cannabinoid receptor 1 [7], 42%. Also, the Ki on Cannabinoid receptor 1 [1] and at Cannabinoid receptor 2 [2] was not above 10000 nM throughout.

For the compound `COc1cccc(Cc2cc3c(OC)cc(CBr)cc3oc2=O)c1`, the Ki on Cannabinoid receptor 1 [1] worked out at 4740 nM; on Cannabinoid receptor 2 [2] it was 13300 nM. Moreover, the inhibition worked out at 23% at Cannabinoid receptor 1 [3] and 0% on Cannabinoid receptor 2 [4].

Regarding `CCCCCc1cc(O)c2cc(Cc3ccccc3C)c(=O)oc2c1`, the Ki on Cannabinoid receptor 1 [1] was 1640 nM; on Cannabinoid receptor 2 [2], 3570 nM. The values for the inhibition at Cannabinoid receptor 1 [3] and on Cannabinoid receptor 2 [4] were 9% and 12%, respectively.

With `CCCCC1(c2cc(O)c3cc(Cc4ccccc4O)c(=O)oc3c2)CCCC1`, the values for the Ki on Cannabinoid receptor 1 [1] and on Cannabinoid receptor 2 [2] were 1580 nM and 68 nM, respectively. Besides, the values for the inhibition against Cannabinoid receptor 1 [3] and at Cannabinoid receptor 2 [4] were 18% and 106%, respectively. Also, the EC50 at Cannabinoid receptor 2 [6] is 48 nM.

As for `CCCCCCCC(C)(C)c1cc(OC)c2cc(Cc3ccccc3OC)c(=O)oc2c1`, the inhibition turned out to be 47% at Cannabinoid receptor 2 [5] and 51% at Cannabinoid receptor 1 [7]. Further, the inhibition constant (Ki) on Cannabinoid receptor 1 [1] and on Cannabinoid receptor 2 [2] was 10000 nM throughout.

For the compound `CCCCCc1cc(OC)c2cc(Cc3cccc(OC)c3)c(=O)oc2c1`, the EC50 on Cannabinoid receptor 1 [8] was 430 nM; on Cannabinoid receptor 2 [6], 92 nM. Further, the Ki on Cannabinoid receptor 1 [1] was found to be 45 nM; on Cannabinoid receptor 2 [2] it was 143 nM. Moreover, the inhibition on Cannabinoid receptor 1 [3] was 58%; on Cannabinoid receptor 2 [4], 93%.

Regarding `CCCCCc1cc(OC)c2cc(Cc3ccccc3OC)c(=O)oc2c1`, the EC50 on Cannabinoid receptor 1 [8] was determined as 56 nM; on Cannabinoid receptor 2 [6] it was 14 nM. Moreover, the results for the Ki on Cannabinoid receptor 1 [1] and at Cannabinoid receptor 2 [2] were 32 nM and 49 nM, respectively. In addition, the inhibition against Cannabinoid receptor 1 [3] was found to be 93%; at Cannabinoid receptor 2 [4], 106%.

With `Cc1cc(O)c2cc(Cc3ccccc3C)c(=O)oc2c1`, the inhibition at Cannabinoid receptor 2 [5] turned out to be 38%; on Cannabinoid receptor 1 [7] it was 34%. In addition, the Ki on Cannabinoid receptor 1 [1] and on Cannabinoid receptor 2 [2] was more than 10000 nM each time.

Turning to `CCCCCCC(C)(C)c1cc(OC)c2cc(Cc3ccccc3)c(=O)oc2c1`, the Ki on Cannabinoid receptor 1 [1] is 1430 nM; at Cannabinoid receptor 2 [2], 4120 nM. The inhibition at Cannabinoid receptor 1 [3] turned out to be 27%; at Cannabinoid receptor 2 [4], 0%.
